# Results taken from the RNAGym collection of RNA variant scans (doi:10.1126/science.aae0568).
# Variants at the floor of the assay were thinned out.
# B1: tRNA (parent)
# chain: GUUCCGUUGGCGUAAUGGUAACGCGUCUCCCUCCUAAGGAGAAGACUGCGGGUUCGAGUCCCGUACGGAACG
# Variants of: B1
# Assay: yeast fitness relative to wild type (ratio to wild type); higher = fitter; tRNA-Arg(CCU), competitive growth, 37 C, YPD
# How it was run: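 Variants of the tRNA-Arg(CCU) gene, chemically synthesised with a 3% per-site mutation rate at 69 sites, were placed at the native genomic locus in Saccharomyces cerevisiae. The pooled strains were competed in YPD at 37°C for 24 hours in six parallel replicates. Gene amplicons from the start population and from each end population were read by 100-nucleotide paired-end sequencing. Darwinian fitness relative to wild type came from changes in genotype frequencies; genotypes needed ≥ 100 starting reads, and estimates < 0.5 were set to 0.5.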
row,Variant,yeast fitness
1,C27G C34G U54A,0.6
2,C27A C30A A45C G56C C60U G68U,≤ 0.5
3,C27A A43U U64C,0.628
4,C27G U53G,≤ 0.5
5,C27A U28C A37C,≤ 0.5
6,C27G C31A A70U,≤ 0.5
7,C27U A40U U54C,≤ 0.5
8,C27G G41A U64A,0.681
9,C27U C33G C34G G44A G50A G52A A65U,≤ 0.5
10,C27G A45U C55A,≤ 0.5
11,C27A C34U A42C U53G C66U,0.536
12,C27G C34U G41C G51A,≤ 0.5
13,C27U A45C G67A,0.666
14,C27G G41A A57G,0.746
15,C27G C31A A37C,≤ 0.5
16,C27U A36C A57G,≤ 0.5
17,C27U C29U C62U,0.578
18,C27A A42C C46U C62U,0.563
19,C27U C30U C46G,0.558
20,C27A U35C U64A,≤ 0.5
21,C27U A37U U47G,0.531

row,Variant,yeast fitness
1,C27G A37C A42G G48C U59C,0.533
2,C27U C31U G48A,1
3,C27A G44C G50C,0.639
4,C27A A57C C62U,0.531
5,C27U A45C C49U G56A,≤ 0.5
6,C27G A45U G56C,0.531
7,C27G G39A C66U G67A,≤ 0.5
8,C27G C31G C61A,0.693
9,C27A U59C,0.883
10,C27A U59G,0.778
11,C27G C33U A45U G63A,≤ 0.5
12,C27A A45U C60G G63A A65U C66U,≤ 0.5
13,C27G A65G,0.694
14,C27G A65U,0.713
15,C27A A70U,0.962
16,C27A A70C,0.787
17,C27G A65U A70G,0.575
18,C27A C60G U64C,0.779
19,C27A G39C,0.616
20,C27G C55A G58A,≤ 0.5
21,C27A A37C G68A,≤ 0.5

row,Variant,yeast fitness
1,C27G A57G,0.608
2,C27G A57U,0.591
3,C27A A43C C66U,0.709
4,C27G A42C G63C,≤ 0.5
5,C27G A43G C60A,≤ 0.5
6,C27A C29A C49A,≤ 0.5
7,C27G U28A A43U,0.582
8,C27G A43C A65U G67U,≤ 0.5
9,C27A A37G G39C C55U A65C,≤ 0.5
10,C27G C33G G44A,0.669
11,C27U A42U C61G,0.545
12,C27G G38A A70U,≤ 0.5
13,C27G U54C A69G,0.625
14,C27G C29G C34U C55U C61G,0.65
15,C27U A37C G51C G67U,0.543
16,C27G C30G G56U G63A,≤ 0.5
17,C27A G56C A70U,≤ 0.5
18,C27G G41A C55U,0.618
19,C27A A37C C62G,≤ 0.5
20,C27G C31G G38C,0.504
21,C27A C30G A42C C61G,1.01

row,Variant,yeast fitness
1,C27G G39A C66G,0.655
2,C27U C30G A45C C60U C62G,0.818
3,C27G U28A C30G C31U G68C A70C,≤ 0.5
4,C27A C30A,0.766
5,C27A C31U A43U,0.961
6,C27U C33U A36U A43G,≤ 0.5
7,C27U A37G A70C,0.562
8,C27U C30A C46G,0.698
9,C27G U32G A36C C46G,≤ 0.5
10,C27G A37G G52U,≤ 0.5
11,C27A C61A,0.67
12,C27U A65U A70C,0.607
13,C27G C30U G39C A40U G44C U47A G48A,≤ 0.5
14,C27G C34G C46U C49U,≤ 0.5
15,C27A U28G,0.66
16,C27A U28A,0.841
17,C27A U35C A37U C49U C55U C60G A65C,≤ 0.5
18,C27G G44C A45G U64A,≤ 0.5
19,C27A C49A G56C A65G,≤ 0.5
20,C27U C30A A42U A57U G63A A65C,0.597
